Columns and labels:
Mus musculus [1] = experiment: The diuretic activity was measured after oral administration in saline loaded mice at 64 mg/kg after 5 hr; format: functional, Urine
How it was run: (§1)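 Mice were dosed orally with drug in 1% saline at 10 mL/kg, at 4 or 64 mg/kg, alongside a vehicle control. There were 10 mice per group, housed 5 per metabolic cage. Pooled urine was analysed for sodium by flame photometry and expressed as mean mequiv/kg/5 h.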

Canis familiaris [2] = experiment: Diuretic activity was measured after oral administration in conscious water loaded dogs at 20 mg/kg after 1 hr; format: functional, Canis lupus familiaris, Urine
How it was run: (§2)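 Male mongrel dogs (20–25 kg) were given 20 mL/kg tap water by gavage about 15 h before drug, with water ad libitum overnight. On the test day they received 4 mL/kg tap water hourly for 7 h, and the bladder was emptied at each interval. Drug was gavaged in the 4 mL/kg water load after the third urine sample, with Tween 80 added when it was poorly soluble. Urinary Na+ was measured by flame photometry as the mean excretory rate (μequiv/kg) per interval per animal. Each dog was its own control, using the hour before dosing.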

Mus musculus [3] = experiment: The diuretic activity of compound was measured after oral administration in saline loaded mice at 8 mg/kg after 5h; micro equiv of Na+/kg; format: functional, Urine
Mus musculus [4] = experiment: The diuretic activity was measured after oral administration in saline loaded mice at 4 mg/kg after 5 hr; format: functional, Urine; how it was run: as §1
Mus musculus [5] = experiment: The diuretic activity of compound was measured after oral administration in saline loaded mice at 4 mg/kg after 5h.; format: functional, Urine; how it was run: as §1
Mus musculus [6] = experiment: The diuretic activity of compound was measured after oral administration in saline loaded mice at 64 mg/kg after 5h.; format: functional, Urine; how it was run: as §1
Canis familiaris [7] = experiment: The diuretic activity of compound was measured after oral administration in conscious water loaded dogs at 5 mg/kg after 7h; Micro equiv of Na+/kg; format: functional, Canis lupus familiaris, Urine; how it was run: as §2
Canis familiaris [8] = experiment: The diuretic activity of compound was measured after oral administration in conscious water loaded dogs at 5 mg/kg after 6 h; Micro equiv of Na+/kg; format: functional, Canis lupus familiaris, Urine; how it was run: as §2
Canis familiaris [9] = experiment: The diuretic activity of compound was measured after oral administration in conscious water loaded dogs at 5 mg/kg after 2 hr; Micro equiv of Na+/kg; format: functional, Canis lupus familiaris, Urine; how it was run: as §2
Canis familiaris [10] = experiment: The diuretic activity of compound was measured after oral administration in conscious water loaded dogs at 5 mg/kg after 5h; Micro equiv of Na+/kg; format: functional, Canis lupus familiaris, Urine; how it was run: as §2
Canis familiaris [11] = experiment: The diuretic activity of compound was measured after oral administration in conscious water loaded dogs at 5 mg/kg after 1 hr; Micro equiv of Na+/kg; format: functional, Canis lupus familiaris, Urine; how it was run: as §2
Canis familiaris [12] = experiment: The diuretic activity of compound was measured after oral administration in conscious water loaded dogs at 5 mg/kg after 4 hr; Micro equiv of Na+/kg; format: functional, Canis lupus familiaris, Urine; how it was run: as §2
Canis familiaris [13] = experiment: The diuretic activity of compound was measured after oral administration in conscious water loaded dogs at 5 mg/kg after 3 hr; Micro equiv of Na+/kg; format: functional, Canis lupus familiaris, Urine; how it was run: as §2
Canis familiaris [14] = experiment: Diuretic activity was measured after oral administration in conscious water loaded dogs at 5 mg/kg after 1 hr; format: functional, Canis lupus familiaris, Urine; how it was run: as §2
Canis familiaris [15] = experiment: Diuretic activity was measured after oral administration in conscious water loaded dogs at 10 mg/kg after 2 hr

SMILES	Oral diuretic activity (Mus musculus [1])	Oral diuretic activity (Canis familiaris [2])	Oral diuretic activity (Mus musculus [4])	also measured
Cc1c(OCC(=O)O)ccc2c(-c3ccccc3F)noc12	7.24 m equiv [Na+] 5hr-1kg-1	478.9 u equiv of [Na+] kg-1 hr-1		Oral diuretic activity (Mus musculus [3]): 1.86 m equiv [Na+] 5hr-1kg-1
Cc1ccc(-c2noc3c(Cl)c(OCC(=O)O)ccc23)o1	1.5 m equiv [Na+] 5hr-1kg-1	37.4 u equiv of [Na+] kg-1 hr-1	0.3 m equiv [Na+] 5hr-1kg-1	
O=C(O)COc1ccc2c(-c3ccc(O)cc3F)noc2c1Cl	0.6 m equiv [Na+] 5hr-1kg-1	43.5 u equiv of [Na+] kg-1 hr-1	0.5 m equiv [Na+] 5hr-1kg-1	
O=C(O)COc1ccc2c(-c3ccc(Cl)c(Cl)c3)noc2c1Cl	0.1 m equiv [Na+] 5hr-1kg-1	101.6 u equiv of [Na+] kg-1 hr-1	0.6 m equiv [Na+] 5hr-1kg-1	
O=C(O)COc1cc(Cl)c2c(-c3ccccc3F)noc2c1	1.16 m equiv [Na+] 5hr-1kg-1	82.1 u equiv of [Na+] kg-1 hr-1	1.59 m equiv [Na+] 5hr-1kg-1	
O=C(O)COc1ccc(-c2noc3ccccc23)c(Cl)c1Cl	1.49 m equiv [Na+] 5hr-1kg-1	81.6 u equiv of [Na+] kg-1 hr-1	0.33 m equiv [Na+] 5hr-1kg-1	
O=C(O)CSc1ccc2c(-c3ccccc3F)noc2c1Cl	4.67 m equiv [Na+] 5hr-1kg-1	328.4 u equiv of [Na+] kg-1 hr-1	1.37 m equiv [Na+] 5hr-1kg-1	
O=C(O)COc1ccc2c(-c3cccc[n+]3[O-])noc2c1Cl		116.6 u equiv of [Na+] kg-1 hr-1		Oral diuretic activity (Mus musculus [5]): 0.5 m equiv [Na+] 5hr-1kg-1; Oral diuretic activity (Mus musculus [6]): 1 m equiv [Na+] 5hr-1kg-1
O=C(O)COc1ccc2c(-c3ccc(F)cc3)noc2c1Cl	0.4 m equiv [Na+] 5hr-1kg-1	178.7 u equiv of [Na+] kg-1 hr-1	0.4 m equiv [Na+] 5hr-1kg-1	
O=C(O)COc1ccc2c(-c3ccc(Cl)cc3F)noc2c1Cl	1.4 m equiv [Na+] 5hr-1kg-1	156.2 u equiv of [Na+] kg-1 hr-1	1.8 m equiv [Na+] 5hr-1kg-1	
O=C(O)COc1ccc2c(-c3ccccc3F)noc2c1Cl	10 m equiv [Na+] 5hr-1kg-1	1267.5 u equiv of [Na+] kg-1 hr-1	3.5 m equiv [Na+] 5hr-1kg-1	Oral diuretic activity (Canis familiaris [7]): 146.2 u equiv of [Na+] kg-1; Oral diuretic activity (Canis familiaris [8]): 241.7 u equiv of [Na+] kg-1; Oral diuretic activity (Canis familiaris [9]): 499.4 u equiv of [Na+] kg-1; Oral diuretic activity (Canis familiaris [10]): 458.2 u equiv of [Na+] kg-1; Oral diuretic activity (Canis familiaris [11]): 48.6 u equiv of [Na+] kg-1; Oral diuretic activity (Canis familiaris [12]): 503.7 u equiv of [Na+] kg-1; Oral diuretic activity (Canis familiaris [13]): 727 u equiv of [Na+] kg-1
O=C(O)COc1ccc2c(-c3cc(F)ccc3F)noc2c1Cl	8.3 m equiv [Na+] 5hr-1kg-1	926.2 u equiv of [Na+] kg-1 hr-1	2.2 m equiv [Na+] 5hr-1kg-1	
O=C(O)COc1ccc2c(-c3ccc(F)cc3F)noc2c1Cl	0.9 m equiv [Na+] 5hr-1kg-1	41.7 u equiv of [Na+] kg-1 hr-1	0.7 m equiv [Na+] 5hr-1kg-1	
O=C(O)COc1ccc2c(-c3cccc(F)c3)noc2c1Cl	0.81 m equiv [Na+] 5hr-1kg-1	50.6 u equiv of [Na+] kg-1 hr-1	0.75 m equiv [Na+] 5hr-1kg-1	
O=C(O)COc1c(Cl)c(Cl)c2c(-c3ccccc3F)noc2c1Cl	1.65 m equiv [Na+] 5hr-1kg-1	109 u equiv of [Na+] kg-1 hr-1	0.53 m equiv [Na+] 5hr-1kg-1	
O=C(O)COc1ccc2c(-c3c(F)cccc3F)noc2c1Cl	10.4 m equiv [Na+] 5hr-1kg-1	1081.4 u equiv of [Na+] kg-1 hr-1	5.3 m equiv [Na+] 5hr-1kg-1	Oral diuretic activity (Canis familiaris [7]): 190 u equiv of [Na+] kg-1; Oral diuretic activity (Canis familiaris [8]): 342.6 u equiv of [Na+] kg-1; Oral diuretic activity (Canis familiaris [9]): 98.9 u equiv of [Na+] kg-1; Oral diuretic activity (Canis familiaris [10]): 397 u equiv of [Na+] kg-1; Oral diuretic activity (Canis familiaris [11]): 108.4 u equiv of [Na+] kg-1; Oral diuretic activity (Canis familiaris [12]): 431.8 u equiv of [Na+] kg-1; Oral diuretic activity (Canis familiaris [13]): 257.2 u equiv of [Na+] kg-1
O=C(O)COc1ccc2c(-c3ccccc3F)noc2c1Br [BROCRINAT]	11.53 m equiv [Na+] 5hr-1kg-1	1970.7 u equiv of [Na+] kg-1 hr-1	1.02 m equiv [Na+] 5hr-1kg-1	Oral diuretic activity (Canis familiaris [9]): 1083 u equiv of [Na+] kg-1; Oral diuretic activity (Canis familiaris [10]): 503.3 u equiv of [Na+] kg-1; Oral diuretic activity (Canis familiaris [11]): 106.8 u equiv of [Na+] kg-1; Oral diuretic activity (Canis familiaris [12]): 869 u equiv of [Na+] kg-1; Oral diuretic activity (Canis familiaris [13]): 1182.6 u equiv of [Na+] kg-1
C=C(CC)C(=O)c1ccc(OCC(=O)O)c(Cl)c1Cl [ETHACRYNIC ACID]		703 µequiv [Na+] kg-1 hr-1		Oral diuretic activity (Mus musculus [5]): 1.09 m equiv [Na+] 5hr-1kg-1; Oral diuretic activity (Mus musculus [6]): 4.14 m equiv [Na+] 5hr-1kg-1
NS(=O)(=O)c1cc(C(=O)O)c(NCc2ccco2)cc1Cl [FUROSEMIDE]	7.96 m equiv [Na+] 5hr-1kg-1		1.93 m equiv [Na+] 5hr-1kg-1	Oral diuretic activity (Canis familiaris [8]): 40.4 u equiv of [Na+] kg-1; Oral diuretic activity (Canis familiaris [9]): 1311.5 u equiv of [Na+] kg-1; Oral diuretic activity (Canis familiaris [10]): 144.1 u equiv of [Na+] kg-1; Oral diuretic activity (Canis familiaris [11]): 1207 u equiv of [Na+] kg-1; Oral diuretic activity (Canis familiaris [14]): 1311.5 u equiv of [Na+] kg-1 hr-1; Oral diuretic activity (Canis familiaris [12]): 333.9 u equiv of [Na+] kg-1; Oral diuretic activity (Canis familiaris [13]): 763.6 u equiv of [Na+] kg-1
CC1(c2ccccc2)Cc2cc(OCC(=O)O)c(Cl)c(Cl)c2C1=O (configuration not stated) [INDACRINONE]	7.6 m equiv [Na+] 5hr-1kg-1		2.1 m equiv [Na+] 5hr-1kg-1	Oral diuretic activity (Canis familiaris [15]): 1141.4 u equiv of [Na+] kg-1 hr-1
O=C(O)COc1ccc(C(=O)c2cccs2)c(Cl)c1Cl [TICRYNAFEN]	3.31 m equiv [Na+] 5hr-1kg-1	302.3 u equiv of [Na+] kg-1 hr-1	1.11 m equiv [Na+] 5hr-1kg-1	Oral diuretic activity (Canis familiaris [7]): 21.2 u equiv of [Na+] kg-1; Oral diuretic activity (Canis familiaris [10]): 36.5 u equiv of [Na+] kg-1; Oral diuretic activity (Canis familiaris [11]): 127.5 u equiv of [Na+] kg-1; Oral diuretic activity (Canis familiaris [12]): 77.4 u equiv of [Na+] kg-1

Source: ChEMBL document CHEMBL1121929, “[(3-aryl-1,2-benzisoxazol-6-yl)oxy]acetic acids. A new diuretic series” (1982)
